Data set [1] relates to SW480. The data set can be described thus: Antitumor activity against human SW480 cells after 72 hrs by MTS assay. The format is functional, cell-based. The note with it: SW480, 72 h. The method in brief: (§1)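 Colon adenocarcinoma cells (Advanced DMEM with 2 mM L-glutamine and 10% heat-treated FBS, or RPMI-1640 with 10% FBS) exposed to increasing concentrations (10–100 μM, or 1.6–50 μM) for 72 h. Viable cells quantified by MTS. IC50 from dose-response curves, at least three independent experiments.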

Data set [2] can be described thus: Selectivity ratio of IC50 for human HCT116 cells to IC50 for human FF2441 cells. The format is ADME, cell-based, HCT-116. The conditions noted are these: HCT116 cells and FF2441 cells. The method in brief: (§2)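 Colon adenocarcinoma lines (Caco-2, HT-29, HCT-116, SW-480) were grown in Advanced DMEM with 10% heat-treated FBS and L-glutamine, or in RPMI-1640 with 10% FBS. They were exposed to PBS vehicle or graded compound (10–100 μM, or 1.6–50 μM) for 72 h, and viability was read by MTS. FF2441 normal fibroblasts were tested by a similar MTS procedure. IC50 was fitted from dose-response curves.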

Data set [3] relates to HCT-116. The data set can be described thus: Antitumor activity against human HCT116 cells after 72 hrs by MTS assay. The conditions noted are these: HCT-116, 72 h. Type of data set: functional, cell-based. The method in brief:
as §1

The subject of data set [4] is Caco-2. The data set can be described thus: Selectivity ratio of IC50 for human Caco-2 cells to IC50 for human FF2441 cells. The method in brief: as §2
Data set [5] concerns SW480. The data set can be described thus: Ratio of IC50 for human SW480 cells to IC50 for human FF2441 cells. The method in brief: as §2
Data set [6] deals with HT-29. The data set can be described thus: Selectivity ratio of IC50 for human HT-29 cells to IC50 for human FF2441 cells. The method in brief: as §2
Data set [7] deals with MDA-MB-231. The data set can be described thus: Antitumor activity against human MDA-MB-231 cells after 24 hrs by MTS assay. The format is functional, cell-based. The note with it: MDA-MB-231, 24 h. The method in brief: (§3)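 Cells plated at 5×10^3 per well for 24 h, then treated with PBS vehicle or increasing concentrations (10–100 μM or 1–40 μM). Viable cells measured by MTS as percent of PBS control. IC50 from dose-response curves. Normal FF2441 fibroblasts run alongside. Lines grown in DMEM/10% FBS, except WM115 in Tu2% medium without calcium chloride, with 2% heat-treated FBS.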

The test system of data set [8] is Cancer cell lines. The data set is described as follows: Inhibition of MAPK in human colon cancer cells assessed as decrease in pPRAS40 level at 2 to 6 uM by Western blot analysis. Type of data set: cell-based. The method in brief:
(§4)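 They were cleared at ≥10,000×g for 10 min at 4°C and assayed by BCA; 30 μg per lane went on NuPAGE gels, then PVDF. Probes: phospho-Akt (Ser473), phospho-PRAS40, cleaved PARP and p27, with HRP secondaries and ECL detection.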

Data set [9] relates to Cancer cell lines. The data set can be described thus: Inhibition of MAPK in human colon cancer cells assessed as increase in p27 level at 2 to 6 uM by Western blot analysis. The format is cell-based. The method in brief:
as §4

Data set [10] deals with PC-3. The data set is described as follows: Antitumor activity against human PC3 cells after 24 hrs by MTS assay. The note with it: PC-3, 24 h. The format is functional, cell-based. The method in brief: as §3
Data set [11] has as its system HT-1080. The data set can be described thus: Antitumor activity against human HT1080 cells after 24 hrs by MTS assay. The format is functional, cell-based. The note with it: HT-1080, 24 h. The method in brief:
as §3

The subject of data set [12] is Cancer cell lines. The data set can be described thus: Inhibition of MAPK in human colon cancer cells assessed as decrease in AKT2 level at 2 to 6 uM by Western blot analysis. The format is cell-based.
Data set [13] relates to Caco-2. The data set can be described thus: Antitumor activity against human Caco-2 cells after 72 hrs by MTS assay. Type of data set: functional, cell-based. The note with it: Caco-2, 72 h. The method in brief: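 Cells plated at 5×10^3 per well for 24 h, then exposed to PBS vehicle or increasing compound concentrations for 72 h. Viable cells were quantified by MTS and expressed as a percentage of the PBS-treated control. IC50 was fitted from dose-response curves, from at least three independent experiments, and reported with standard error.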

Data set [14] deals with Cancer cell lines. The data set is described as follows: Inhibition of MAPK in human colon cancer cells assessed as decrease in pAKT level at 2 to 6 uM by Western blot analysis. The format is cell-based. The method in brief: as §4
Data set [15] deals with WM-115. The data set can be described thus: Antitumor activity against human WM115 cells after 24 hrs by MTS assay. The format is functional, cell-based. The note with it: WM-115, 24 h. The method in brief: as §3
In data set [16] the test system is A549. The data set can be described thus: Antitumor activity against human A549 cells after 24 hrs by MTS assay. The conditions noted are these: A549, 24 h. The format is functional, cell-based. The method in brief:
as §3

Data set [17] deals with OVCAR-3. The data set can be described thus: Antitumor activity against human OVCAR-3 cells after 24 hrs by MTS assay. The format is functional, cell-based. The note with it: OVCAR-3, 24 h. The method in brief: as §3
Data set [18] has as its system Cancer cell lines. The data set can be described thus: Inhibition of MAPK in human colon cancer cells assessed as increase in cleaved PARP level at 2 to 6 uM by Western blot analysis. Type of data set: cell-based. The method in brief: as §4
Data set [19] has as its system Cancer cell lines. The data set is described as follows: Inhibition of PI3K in human colon cancer cells assessed as increase in cleaved PARP level at 2 to 6 uM by Western blot analysis. The format is cell-based. The method in brief: (§5)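 Lysates in HEPES pH 7.5/NaCl/EDTA/Triton X-100 buffer with phosphatase and protease inhibitors, cleared at ≥10,000×g for 10 min at 4°C. BCA-quantified, 30 μg per lane. SDS gel, PVDF transfer, probed for PRAS40, phospho-PRAS40, Akt3, phospho-Akt Ser473, p27, cleaved PARP, cyclin D1 and Erk. HRP secondaries, ECL detection.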

Data set [20] concerns Cancer cell lines. The data set can be described thus: Inhibition of PI3K in human colon cancer cells assessed as decrease in pPRAS40 level at 2 to 6 uM by Western blot analysis. The format is cell-based. The method in brief: as §5
Data set [21] relates to Cancer cell lines. The data set can be described thus: Inhibition of PI3K in human colon cancer cells assessed as decrease in pAKT level at 2 to 6 uM by Western blot analysis. The format is cell-based. The method in brief:
as §5

The test system of data set [22] is Cancer cell lines. The data set can be described thus: Inhibition of PI3K in human colon cancer cells assessed as decrease in AKT2 level at 2 to 6 uM by Western blot analysis. The format is cell-based.
In data set [23] the test system is Cancer cell lines. The data set is described as follows: Inhibition of PI3K in human colon cancer cells assessed as increase in p27 level at 2 to 6 uM by Western blot analysis. The format is cell-based. The method in brief: as §5
The target of data set [24] is Nitric oxide synthase, inducible (Homo sapiens) (UniProt P35228). The data set is described as follows: Inhibition of iNOS in human Caco-2 cells assessed as reduction of total nitrite production at 2 uM after 72 hrs by colorimetric assay relative to control. The format is cell-based. The method in brief: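 Caco-2 cells (1×10^6) in Advanced DMEM/10% heat-treated FBS for 12 h, then conditioned in phenol-red-free DMEM/0.5% FBS. Treated 72 h in the same medium, PBS control. Supernatant cleared at 500×g, incubated 2 h with nitrate reductase and cofactors, then Griess reagents I and II. A540 read against a nitrate standard curve (5–35 μM). One-way ANOVA.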
Nitric oxide synthase, inducible (Homo sapiens), sequence (P35228 whole entry): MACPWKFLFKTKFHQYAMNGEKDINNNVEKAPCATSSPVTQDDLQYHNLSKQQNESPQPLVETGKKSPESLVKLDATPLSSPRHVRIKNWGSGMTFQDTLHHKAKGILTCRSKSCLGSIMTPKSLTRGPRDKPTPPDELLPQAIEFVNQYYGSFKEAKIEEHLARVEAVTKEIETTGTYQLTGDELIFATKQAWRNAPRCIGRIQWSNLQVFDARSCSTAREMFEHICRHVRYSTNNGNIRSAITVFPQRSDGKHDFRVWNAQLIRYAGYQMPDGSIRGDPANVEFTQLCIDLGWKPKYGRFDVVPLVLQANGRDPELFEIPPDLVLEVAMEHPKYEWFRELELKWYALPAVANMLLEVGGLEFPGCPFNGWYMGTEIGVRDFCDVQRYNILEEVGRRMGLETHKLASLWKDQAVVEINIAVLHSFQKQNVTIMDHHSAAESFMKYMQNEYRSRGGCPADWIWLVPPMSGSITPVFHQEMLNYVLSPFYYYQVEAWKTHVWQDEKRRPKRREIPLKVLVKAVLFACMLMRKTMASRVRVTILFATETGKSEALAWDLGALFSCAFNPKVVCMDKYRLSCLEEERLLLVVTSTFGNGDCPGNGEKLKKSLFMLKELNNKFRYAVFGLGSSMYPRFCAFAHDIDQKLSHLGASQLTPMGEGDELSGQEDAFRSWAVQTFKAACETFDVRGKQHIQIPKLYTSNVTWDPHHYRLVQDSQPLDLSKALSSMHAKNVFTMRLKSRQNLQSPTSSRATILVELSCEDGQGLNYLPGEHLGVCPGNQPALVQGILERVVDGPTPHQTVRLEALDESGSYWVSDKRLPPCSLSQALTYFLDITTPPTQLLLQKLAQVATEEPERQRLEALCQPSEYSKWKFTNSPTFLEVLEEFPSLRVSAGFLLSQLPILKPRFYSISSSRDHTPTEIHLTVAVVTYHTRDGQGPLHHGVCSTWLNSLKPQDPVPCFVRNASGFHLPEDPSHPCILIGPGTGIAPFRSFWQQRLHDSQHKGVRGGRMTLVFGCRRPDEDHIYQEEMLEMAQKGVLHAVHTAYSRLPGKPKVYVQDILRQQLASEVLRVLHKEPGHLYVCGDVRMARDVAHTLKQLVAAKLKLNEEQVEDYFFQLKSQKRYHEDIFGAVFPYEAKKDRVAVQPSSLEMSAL

Data set [25] concerns HT-29. The data set can be described thus: Antitumor activity against human HT-29 cells after 72 hrs by MTS assay. Type of data set: functional, cell-based. The conditions noted are these: HT-29, 72 h. The method in brief:
as §1

Data on four molecules can be found in ChEMBL document CHEMBL1155380, “Synthesis and characterization of a novel iNOS/Akt inhibitor Se,Se'-1,4-phenylenebis(1,2-ethanediyl)bisisoselenourea (PBISe)--against colon cancer” (Bioorg Med Chem Lett, 2010).

The structures appear in SMILES notation. Active and inactive are the calls of the source. No cut-off for these calls is given here.

For `Br.N=C(N)[Se]CCc1ccccc1`, the half-maximal inhibitory concentration (IC50) in data set [1] and in data set [3] was more than 100 µM each time. The selectivity ratio in data set [2] was 2. Also, the Ratio in data set [4], in data set [5] and in [6] was 2 in each case.

In the case of `Br.Br.N=C(N)SCCc1ccc(CCSC(=N)N)cc1`, the IC50 was more than 100 µM in data set [7]; more than 100 µM in data set [10]; more than 100 µM in [3]; more than 100 µM in data set [11]; 59.4 µM in data set [13]; more than 100 µM in data set [15]. The IC50 in data set [16] and in data set [17] was more than 100 µM each time. The inhibition entry in [8], in data set [9], in data set [12], in data set [14] and in [18] was “inactive” in each case. For the same molecule, the selectivity ratio in [2] amounted to 2. Further, the Ratio in data set [4] and in [5] was 2 each time.

Consider `Br.N=C(N)[Se]CCc1ccc(CC[Se]C(=N)N)cc1`, for which the inhibition entry in [19], in data set [20], in data set [21], in data set [22] and in data set [23] was “Active” throughout. For the same molecule, the IC50 came out at 6.03 µM in data set [7]; 6.64 µM in data set [10]; 3.22 µM in data set [11]; 3.84 µM in data set [25]; 9.7 µM in data set [15]; 4.17 µM in data set [16]. The IC50 in [17] was determined as 5.33 µM. The selectivity ratio in [2] is 2. The Ratio in [4], in [5] and in data set [6] was 2 in each case. In data set [24], the inhibition was found to be 25%.

`Br.N=C(N)SCCc1ccccc1` [PHENYLETHYLISOTHIOUREAHYDROBROMIDE]: the IC50 in data set [1], in data set [3] and in data set [13] was more than 100 µM each time. The selectivity ratio in data set [2] worked out at 2. Also, the Ratio in data set [4], in [5] and in data set [6] was 2 throughout.
